Data set [1] is described as follows: Stability. The data set is classed as in vitro ADME, bovine. As to conditions: fluorophore conjugated with a small molecule ligand, 24 h.
Data set [2] can be described thus: In vivo biodistribution and clearance in rodents after intravenous injection. As to conditions: rodent, 4 h post-injection. Set-up: species or system CD-1 mice and SD rats. The method in brief:
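Male CD-1 mice (≈25 g) and male Sprague-Dawley rats (≈250 g) were anaesthetised with ketamine 100 mg/kg plus xylazine 10 mg/kg i.p. They received test compound i.v. (mice 25 nmol, rats 100 nmol) and were imaged 4 h later on the FLARE NIR system (760 nm excitation, 11.0 mW/cm2; 810 ± 20 nm emission). Organ signal-to-background was calculated against surrounding muscle, with ≥3 animals per time point, mean ± s.d.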

A short description of data set [3]: Optical/chemical stability of fluorophores in 100% warm serum. To be noted: 24 h. It is filed as in vitro ADME, bovine. In outline: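 Test fluorophores (10 mM DMSO stock, 100 μM working solution) were diluted into 100% FBS buffered with 50 mM HEPES, pH 7.4, and held at 37 °C. Optical stability was followed over time to 24 h by absorbance and fluorescence spectra, under 770 nm laser excitation at 10 mW.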

A short description of data set [4]: 100% FBS supplemented with 50 mM HEPES, pH 7.4. As to conditions: fetal bovine, 37 °C, up to 24 h.

Regarding `CC1(C)C(/C=C/C2=C(c3ccc(CCC(=O)O)cc3)C(=C/C=C3/N(CCC[N+](C)(C)C)c4ccc(S(=O)(=O)O)cc4C3(C)C)/CCC2)=[N+](CCC[N+](C)(C)C)c2ccc(S(=O)(=O)O)cc21` [ZW800-1C], in data set [1], the “stable form maintained in warm serum” value was more than 98%. The renal excretion in data set [2] is listed as more than 80%. Besides, the serum stability in data set [3] is more than 99%.
Turning to Cyclo(Arg-Gly-Asp-D-Tyr-Lys), in data set [4], the fragment found entry is recorded as “hydrolyzed form of cRGD-ZW800-1A, 24 h” and the not cleaved was >98%, 24 h.

The record behind these values is paper PMC4267294 (RSC advances, 2014).
